Assay results as given in ChEMBL document CHEMBL3525931, “Stereoselective interaction of pantoprazole with ABCG2. II. In vitro flux analysis” (Drug Metab Dispos, 2012).

Columns and labels:
[1] = Permeability surface area for passive diffusion in MDCK2 cells assessed as transport at 50 uM after 0.5 to 1 hrs by HPLC method; assay type: ADME, cell-based, Canis lupus familiaris; conditions: dog, mdck-ii
In short: (§1)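 PS_D (passive diffusion) derived from observed permeability of single PAN isomers across empty-vector (pcDNA3.1) MDCKII monolayers (TEER >200 Ω·cm²). Both A→B and B→A directions in serum-free Opti-MEM I at 37°C, with [3H]mannitol as paracellular marker. Receiver sampled at 0.5 and 1 h, PAN measured by HPLC-UV. PS_D calculated from a three-compartment model equation at each donor concentration.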

[2] = Permeability surface area for passive diffusion in MDCK2 cells assessed as transport at 200 uM after 0.5 to 1 hrs by HPLC method; assay type: ADME, cell-based, Canis lupus familiaris; conditions: dog, mdck-ii; in short: as §1
[3] = Permeability surface area for passive diffusion in MDCK2 cells assessed as transport at 3 uM after 0.5 to 1 hrs by HPLC method; assay type: ADME, cell-based, Canis lupus familiaris; conditions: dog, mdck-ii; in short: as §1
[4] = Permeability surface area for passive diffusion in MDCK2 cells assessed as transport at 10 uM after 0.5 to 1 hrs by HPLC method; assay type: ADME, cell-based, Canis lupus familiaris; conditions: dog, mdck-ii; in short: as §1
[5] = Permeability surface area for passive diffusion in MDCK2 cells assessed as transport at 30 uM after 0.5 to 1 hrs by HPLC method; assay type: ADME, cell-based, Canis lupus familiaris; conditions: dog, mdck-ii; in short: as §1
[6] = Permeability surface area for passive diffusion in MDCK2 cells assessed as transport at 3 to 200 uM after 0.5 to 1 hrs by HPLC method; assay type: ADME, cell-based, Canis lupus familiaris; conditions: dog, mdck-ii; in short: as §1
[7] = substrate: COc1ccnc(C[S@@+]([O-])c2nc3cc(OC(F)F)ccc3[nH]2)c1OC; test: (§2) Drug transport in MDCK2 cells expressing human ABCG2 assessed as ABCG2-mediated transport by HPLC method; assay type: ADME, cell-based, MDCK-II
In short: (§3)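 Kinetics came from the same Transwell bidirectional flux runs in rat Abcg2- or human ABCG2-MDCKII, with donor 3–200 μM single isomer. Cellular concentrations were predicted from a three-compartment model using PS_D from mock cells and PS_PC from mannitol. Apparent apical efflux permeability was fitted against predicted cellular concentration by saturable kinetics to give K_M and T_max.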

[8] = substrate: COc1ccnc(C[S@+]([O-])c2nc3cc(OC(F)F)ccc3[nH]2)c1OC; test: as §2; assay type: ADME, cell-based, MDCK-II; in short: as §3
[9] = substrate: COc1ccnc(C[S@@+]([O-])c2nc3cc(OC(F)F)ccc3[nH]2)c1OC; test: (§4) Drug transport in MDCK2 cells expressing rat ABCG2 assessed as ABCG2-mediated transport by HPLC method; assay type: ADME, cell-based, MDCK-II; in short: as §3
[10] = substrate: COc1ccnc(C[S@+]([O-])c2nc3cc(OC(F)F)ccc3[nH]2)c1OC; test: as §4; assay type: ADME, cell-based, MDCK-II; in short: as §3

COc1ccnc(C[S+]([O-])c2nc3ccc(OC(F)F)cc3[nH]2)c1OC (racemic) [PANTOPRAZOLE]
Papp [1]: 251 uL/hr/cm2
Papp [2]: 271 uL/hr/cm2
Papp [3]: 231 uL/hr/cm2
Papp [4]: 242 uL/hr/cm2
Papp [5]: 226 uL/hr/cm2
Papp [6]: 244 uL/hr/cm2

B1: Broad substrate specificity ATP-binding cassette transporter ABCG2 (Homo sapiens) (protein)
chain: MSSSNVEVFIPVSQGNTNGFPATASNDLKAFTEGAVLSFHNICYRVKLKSGFLPCRKPVEKEILSNINGIMKPGLNAILGPTGGGKSSLLDVLAARKDPSGLSGDVLINGAPRPANFKCNSGYVVQDDVVMGTLTVRENLQFSAALRLATTMTNHEKNERINRVIQELGLDKVADSKVGTQFIRGVSGGERKRTSIGMELITDPSILFLDEPTTGLDSSTANAVLLLLKRMSKQGRTIIFSIHQPRYSIFKLFDSLTLLASGRLMFHGPAQEALGYFESAGYHCEAYNNPADFFLDIINGDSTAVALNREEDFKATEIIEPSKQDKPLIEKLAEIYVNSSFYKETKAELHQLSGGEKKKKITVFKEISYTTSFCHQLRWVSKRSFKNLLGNPQASIAQIIVTVVLGLVIGAIYFGLKNDSTGIQNRAGVLFFLTTNQCFSSVSAVELFVVEKKLFIHEYISGYYRVSSYFLGKLLSDLLPMRMLPSIIFTCIVYFMLGLKPKADAFFVMMFTLMMVAYSASSMALAIAAGQSVVSVATLLMTICFVFMMIFSGLLVNLTTIASWLSWLQYFSIPRYGFTALQHNEFLGQNFCPGLNATGNNPCNYATCTGEEYLVKQGIDLSPWGLWKNHVALACMIVIFLTIAYLKLLFLKKYS
Km [7]: 5.32 µM
Km [8]: 0.59 µM

B2: Broad substrate specificity ATP-binding cassette transporter ABCG2 (Rattus norvegicus) (protein)
chain: MSSSNDHVLVPMSQRNKNGLPGMSSRGARTLAEGDVLSFHHITYRVKVKSGFLVRKTAEKEILSDINGIMKPGLNAILGPTGGGKSSLLDVLAARKDPRGLSGDVLINGAPQPANFKCSSGYVVQDDVVMGTLTVRENLQFSAALRLPKAMKTHEKNERINTIIKELGLDKVADSKVGTQFTRGISGGERKRTSIGMELITDPSILFLDEPTTGLDSSTANAVLLLLKRMSKQGRTIIFSIHQPRYSIFKLFDSLTLLASGKLMFHGPAQKALEYFASAGYHCEPYNNPADFFLDVINGDSSAVMLNRGEQDHEANKTEEPSKREKPIIENLAEFYINSTIYGETKAELDQLPVAQKKKGSSAFREPVYVTSFCHQLRWIARRSFKNLLGNPQASVAQLIVTVILGLIIGALYFGLKNDPTGMQNRAGVFFFLTTNQCFTSVSAVELFVVEKKLFIHEYISGYYRVSSYFFGKLVSDLLPMRFLPSVIYTCILYFMLGLKRTVEAFFIMMFTLIMVAYTASSMALAIAAGQSVVSVATLLMTISFVFMMLFSGLLVNLRTIGPWLSWLQYFSIPRYGFTALQHNEFLGQEFCPGLNVTMNSTCVNSYTICTGNDYLINQGIDLSPWGLWRNHVALACMIIIFLTIAYLKLLFLKKYS
Km [9]: 1.85 µM
Km [10]: 0.25 µM
